SR-BI DiI inh: blocks mouse SR-BI lipid uptake from DiI-HDL; ldlA[mSR-BI] CHO cells, DiI-HDL uptake fluorescence, 3 h; inhibition, % at 12.5 µM; actives 0.96% (n = 320,000);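 active = mean replicate inhibition of at least 70% and a set share of replicates each scoring 70 or more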;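 note: 0% = median of neutral control wells and 100% = median of positive control wells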
Yeast superoxide: caloric restriction mimetics inhibiting age-related superoxide in yeast. S. cerevisiae aged cells, superoxide DHE fluorescence; hits give low values. AID 2690. actives 0.18% (n = 330,000). superoxide response (% of plate mean), % at 10 µM;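 active = superoxide response under a set limit, about three screen SD below normal, cut at about 65% in these data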;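 note: yeast aged for seven days with compound at 30 °C before DHE staining; 100% = average MFI of all compound-treated wells on the plate with controls excluded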
SR-BI DiI-HDL act: SR-BI HDL lipid transfer activation; CHO ldlA[mSR-BI] cells, DiI-HDL uptake fluorescence, 3 h; 100 = double the neutral-control signal; AID 504775; activation, % at 12.5 µM; actives 0.096% (n = 320,000);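 active = mean replicate activation of at least 60% and every replicate at or above 60%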;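 note: 0% = median plate neutral-control signal and 100% = twice that signal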
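Test system: SR-BI-overexpressing, LDLR-lacking CHO cells; Medium: Ham's F12 with 0.5% BSA, HEPES 25 mM, pH 7.4; Schedule: 3 h, 37 °C; Technique: bottom-read fluorescence, 550/595 nm.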
SMARCA2 act: SMARCA2 function activation, primary screen; activation, % at 9.1 µM; actives 1% (n = 370,000); MG213 cells, MMTV-luciferase reporter, dexamethasone, overnight; AID 652017; in the data active = activation above about 7.8%;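 note: 0% = vehicle wells and 100% = reference activator wells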
AHR activator: activators of human aryl hydrocarbon receptor | actives 2.5% (n = 320,000) | AID 2796 | AHR-responsive luciferase reporter cells, luminescence | activation, % at 5 µM | P35869; in the data active = activation above about 47%;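 note: 0% = vehicle wells and 100% = reference agonist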
Lipid droplet: hepatic lipid droplet formation modulation; actives 0.4% (n = 240,000); AID 1656; AML12 mouse hepatocytes, oleate lipid droplets, BODIPY imaging; inhibition, % at 6.5 µM;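 active = lipid droplet intensity inhibited by at least 50%, with more than 500 cells counted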
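Test system: AML12 mouse liver cells; schedule: overnight exposure; technique: high-content imaging of BODIPY-stained droplets and DAPI nuclei; read-out: % inhibition of corrected integrated BODIPY droplet signal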
* = called active by the depositor; . = no result given. A selection: hits, their analogues and other compounds. The true share with any hit is near 4.3%.

SMILES	SR-BI DiI inh	Yeast superoxide	SR-BI DiI-HDL act	SMARCA2 act	AHR activator	Lipid droplet
C(=N\Nc1nc2ccccc2[nH]1)/c1cccs1	-4	111	4	2	74*	.
N#Cc1ccc(OCC(=O)N[C@@H](Cc2ccccc2)c2nc3ccccc3[nH]2)cc1	.	.	.	-2	.	.
Cc1cccc(S(=O)(=O)N/N=c2\sc3ccccc3n2C)c1	-29	107	29	4	66*	22
CCOC(=O)C1=CCN(S(=O)(=O)c2ccc(Br)cc2)C1c1cccc(Br)c1 (configuration not stated)	.	.	.	-5	.	.
O=C(CCc1ccccc1)N[C@H]1[C@@H](OC(=O)c2cnccn2)CCC[C@]12C(=O)N(Cc1ccccc1)c1ccccc12	.	.	.	-4	.	.
Clc1ccc2oc(-c3ccccn3)nc2c1	1	104	-1	6	61*	-1
O=C(CN1CCCc2ccccc21)N/N=C/c1ccc(O)cc1O	-24	90	24	-5	53*	9
CCCC(=O)Nc1ccc(NC(=O)c2cccc(OC)c2)cn1	23	99	-23	-1	4	-3
COC(=O)c1sc(-c2ccc(Cl)cc2)cc1NC(=O)c1ccccc1C(=O)O	-2	89	2	1	8	7
COC(=O)C1=C(C)N(Cc2ccccc2C(F)(F)F)C(=NCc2ccc(OC)cc2)NC1c1ccc(F)cc1 (configuration not stated)	.	.	.	0	.	.
COC(=O)[C@]12C[C@H](CC(=O)NCCc3ccccc3OC)C(=O)N(Cc3ccc(Cl)cc3Cl)C1=C[C@H](C(C)C)O[C@@H]2C1CC1	.	.	.	-3	.	.
CCCS(=O)(=O)c1c(S(=O)(=O)CCC)c2cc(-c3ccncc3)ccn2c1C(=O)OC	33	102	-33	-1	2	-8
O=c1cc(-c2ccc(F)cc2)oc2ccccc12	10	103	-10	5	71*	.
CCC(C)(C)c1ccc2c(c1)C(=O)c1ccccc1C2=O	-14	96	14	5	72*	3
CCCCOc1ccc(-c2nnc(-c3ccncc3)o2)cc1	-12	97	12	0	27	.
COc1ccc(-c2cc3ccc(F)cc3cn2)cc1	22	105	-22	6	47*	.
CCOC(=O)[C@]12CCCCC/C=C\1N(CCc1ccc(Cl)cc1)C(=O)[C@H]2CC(=O)NCCc1ccccc1OC	.	.	.	-4	.	.
Cc1ccc(-c2nnc(-n3ncc(C#N)c3N)c3ccccc23)cc1C	78*	103	-78	1	6	22
Cc1ccc(/C=N/NC(=O)c2c(-c3ccccc3)noc2C)c(O)c1	108*	105	-108	-2	-2	-7
O=C(Nc1ccc(N2CCN(C(=O)c3ccco3)CC2)cc1)c1ccc(F)cc1	51	101	-51	-2	-4	.
O=C1C(Cl)=C(N2CCN(c3ccccc3[N+](=O)[O-])CC2)C(=O)c2ccccc21	0	146	0	3	71*	-26
Cn1cccc1C(=O)N1CCN(S(=O)(=O)c2ccc(Cl)s2)CC1	.	.	.	-3	.	.
Cc1nn(-c2ccccc2)c2c1C(c1ccccc1)C(C#N)=C(N)O2 (configuration not stated)	-7	104	7	1	38	4
O=[N+]([O-])c1ccccc1CSc1nc2ccccc2o1	22	103	-22	1	48*	-3
Cn1c(=O)[nH]c(=O)c2c1nc(Br)n2CC(O)COc1ccccc1 (configuration not stated)	-26	104	26	7.9*	0	14
SMILES	SR-BI DiI inh	Yeast superoxide	SR-BI DiI-HDL act	SMARCA2 act	AHR activator	Lipid droplet
O=C(NCCO)c1ccc(Oc2ccc(C(F)(F)F)cc2[N+](=O)[O-])cc1	-5	89	5	-1	-1	-2
O=C(/C(=C/O)N=Nc1ccc(Cl)cc1)c1ccncc1	9	87	-9	1	73*	.
Cc1nc(NCCCn2ccnc2)c2ccccc2n1	-11	116	11	-3	57*	.
NS(=O)(=O)c1ccc(OCCCN2CCC(C(O)(c3ccccc3)c3ccccc3)CC2)cc1	.	.	.	-1	.	.
COc1ccc(N2CCCN(CC(=O)Nc3ccc(Cl)cc3)CC2)cc1	.	.	.	-3	.	.
COc1cccc(CNC(=O)[C@H]2CCCN2C(=O)[C@H]2CCCN2C(=O)c2cccs2)c1	.	.	.	-8	.	.
COC(=O)c1cccc(NC(=O)c2ccco2)c1	17	99	-17	2	4	-13
Cc1cccc(N=N/C(=C\O)C(=O)c2ccc(Br)cc2)c1	31	90	-31	0	17	5
CCOC(=O)C1=C(O)/C(=C/c2cn(CC(=O)N3CCCC3)c3ccccc23)SC1=Nc1ccccc1	70*	.	-70	.	.	-4
Nc1ccc2c(c1)C(=O)c1ccc(Cl)cc1-2	20	.	-20	5	.	.
O=C(/C(=C/O)N=Nc1cccc(C(F)(F)F)c1)c1ccccc1	14	90	-14	2	75*	0
Cc1ccc(C)c2sc(NC(=O)c3ccc(N4C(=O)CCC4=O)cc3)nc12	79*	103	-79	0	-1	-8
O=C(N=C1N(CC2CC2)CC2(C=C3CCCCC3n3c(=O)n(-c4ccccc4)c(=O)n32)N1C(=O)OCc1ccccc1)c1ccccc1 (configuration not stated)	.	.	.	-4	.	.
Cc1ccc(NC(=O)c2ccc(Cl)c(S(=O)(=O)NCC3CCCO3)c2)c(O)c1 (configuration not stated)	14	93	-14	-4	62*	-29
CSc1ncccc1C(=O)Nc1nc2c(C)cccc2s1	73*	106	-73	-2	5	-1
Cc1ccc(C)c(C(=O)Nc2nc3ccccc3[nH]2)c1	-3	90	3	3	48*	19
Cc1ccc(N=CC2=C(O)CC(c3cccc(Cl)c3)CC2=O)cc1 (configuration not stated)	-35	91	35	-3	3	-2
Cc1ccc(C(=O)/C=C\Nc2ccc(C)c(C)c2)cc1	6	102	-6	4	17	16
CCOC(=O)c1c(NC(=S)Nc2cccc(C)c2)sc2c1CC(C)(C)SC2	87*	99	-87	-3	7	3
O=C(c1cc2cc(F)ccc2[nH]1)N1CCN(C(=O)c2ccco2)CC1	-20	103	20	-2	54*	9
C=CCc1cccc(OC)c1OCCOCCn1ccnc1	-14	102	14	-2	73*	-29
CC(=O)Nc1cccc(-c2csc(Nc3cc(C)ccn3)n2)c1	54	113	-54	5	109*	.
NNc1nc2c(Cl)c(Cl)ccc2s1	-2	106	2	-1	84*	17
CC(C)NC(=S)N=Nc1c(O)[nH]c2ccc(C(C)C)cc12	4	119	-4	-3	67*	11
C=CCN1C(=O)[C@@H](CC(=O)NCC2CCCCC2)[C@]2(C(=O)OCC)CCCCC/C=C/12	.	.	.	-3	.	.
Cc1nn(-c2ccccc2)c(Cl)c1C(=O)OC(C)C(=O)Nc1ccc2c(c1)OCO2 (configuration not stated)	21	102	-21	-4	66*	.
